Measurements: ChEMBL document CHEMBL3352166, “Structure-guided design and development of novel benzimidazole class of compounds targeting DNA gyraseB enzyme of Staphylococcus aureus” (Bioorg Med Chem, 2014)
In brackets after ≈: the same amount, converted by molar mass.

Assays:
DNA gyrase subunit B = DNA gyrase subunit B (Staphylococcus aureus, UniProt P0A0K8); assay: Inhibition of Staphylococcus aureus DNA gyrase B ATPase activity
DNA gyrase = DNA gyrase (Staphylococcus aureus, UniProt P0A0K8+P20831); assay: Inhibition of Staphylococcus aureus DNA gyrase-mediated supercoiling of relaxed DNA using pBR 322 as substrate by agarose gel electrophoresis analysis; type: protein-complex assay
Sequence of DNA gyrase (P0A0K8 whole entry): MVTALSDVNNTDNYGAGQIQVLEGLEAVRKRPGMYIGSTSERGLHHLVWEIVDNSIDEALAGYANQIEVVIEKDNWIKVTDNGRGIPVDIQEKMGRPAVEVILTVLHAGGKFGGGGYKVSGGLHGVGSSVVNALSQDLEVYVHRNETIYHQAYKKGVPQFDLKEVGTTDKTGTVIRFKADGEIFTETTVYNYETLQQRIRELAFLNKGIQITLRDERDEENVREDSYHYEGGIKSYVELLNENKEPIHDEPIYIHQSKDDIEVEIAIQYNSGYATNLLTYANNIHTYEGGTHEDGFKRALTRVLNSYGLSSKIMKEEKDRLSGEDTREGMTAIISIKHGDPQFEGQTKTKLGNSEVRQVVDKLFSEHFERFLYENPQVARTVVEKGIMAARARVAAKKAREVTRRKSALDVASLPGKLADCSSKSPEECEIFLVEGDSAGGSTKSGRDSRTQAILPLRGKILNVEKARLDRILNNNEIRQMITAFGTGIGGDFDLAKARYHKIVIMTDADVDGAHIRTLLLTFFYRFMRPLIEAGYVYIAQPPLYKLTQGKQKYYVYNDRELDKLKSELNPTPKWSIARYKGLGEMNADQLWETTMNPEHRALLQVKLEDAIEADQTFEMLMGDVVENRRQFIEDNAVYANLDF
Sequence of DNA gyrase (P20831 whole entry): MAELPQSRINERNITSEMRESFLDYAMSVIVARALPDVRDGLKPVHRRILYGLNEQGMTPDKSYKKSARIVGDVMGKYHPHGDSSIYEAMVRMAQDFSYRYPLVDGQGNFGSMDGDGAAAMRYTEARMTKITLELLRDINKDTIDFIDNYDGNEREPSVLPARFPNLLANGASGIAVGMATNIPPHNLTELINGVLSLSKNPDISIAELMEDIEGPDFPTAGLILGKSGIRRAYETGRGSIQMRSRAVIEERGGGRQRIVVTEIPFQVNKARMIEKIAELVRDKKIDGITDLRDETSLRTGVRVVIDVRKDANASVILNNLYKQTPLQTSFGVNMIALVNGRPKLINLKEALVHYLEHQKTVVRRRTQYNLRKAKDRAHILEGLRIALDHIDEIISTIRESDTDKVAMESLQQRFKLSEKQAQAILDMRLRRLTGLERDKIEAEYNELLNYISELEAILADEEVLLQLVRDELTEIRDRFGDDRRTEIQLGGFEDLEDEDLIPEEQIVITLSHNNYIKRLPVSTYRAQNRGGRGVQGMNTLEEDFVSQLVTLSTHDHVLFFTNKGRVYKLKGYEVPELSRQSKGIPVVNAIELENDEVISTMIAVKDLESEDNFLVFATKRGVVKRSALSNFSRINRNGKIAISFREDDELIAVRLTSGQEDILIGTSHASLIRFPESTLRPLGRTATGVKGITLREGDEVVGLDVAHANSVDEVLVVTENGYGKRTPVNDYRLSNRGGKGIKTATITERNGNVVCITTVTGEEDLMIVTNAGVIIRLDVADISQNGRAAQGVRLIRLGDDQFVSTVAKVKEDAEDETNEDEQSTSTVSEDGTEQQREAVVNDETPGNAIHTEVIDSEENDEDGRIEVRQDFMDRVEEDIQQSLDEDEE

Staphylococcus aureus [1] = assay: Antimicrobial activity against Staphylococcus aureus MTCC 3160 after 16 to 24 hrs by agar dilution method; type: functional
How it was run: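 MIC by agar dilution per CLSI on Mueller-Hinton agar. Overnight colonies were suspended to about 10^6 cfu/mL, and 1 mL was added to 19 mL medium. Compounds were made up in 0.9% saline and tested over about 10 doubling dilutions, 100 µM to 0.1 µM. Plates ran 16-20 h at 35 °C in ambient air. MIC was the lowest concentration preventing visible growth.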

Staphylococcus aureus [2] = assay: Antimicrobial activity against methicillin-resistant Staphylococcus aureus MTCC 96 after 16 to 24 hrs by agar dilution method; type: functional
How it was run: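 Agar dilution per CLSI guidelines on Mueller-Hinton agar. Overnight colonies suspended to about 10^6 cfu/mL, and 1 mL added to 19 mL medium. Stocks in 0.9% saline, tested over about 10 doubling dilutions from 100 µM to 0.1 µM. Plates incubated at 35 °C in ambient air for 16-20 h. MIC taken as the lowest concentration preventing visible growth.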

[3] = Cytotoxicity against human HEK293 cells assessed as reduction in cell viability at 100 uM after 72 hrs by MTT assay; type: cell-based; conditions: read-out: INH
How it was run: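 HEK-293 cells were seeded at 5000 per well and left 24 h, then washed. They were exposed to 100 µM in RPMI + 5% FBS + 1% penicillin/streptomycin, with final DMSO ≤0.5%, for 72 h at 37 °C in 5% CO2. DMSO-treated cultures served as controls. Viability was read by MTT at 570 nm, in triplicate, as percentage inhibition.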

Staphylococcus aureus [4] = assay: Inhibition of biofilm formation in methicillin-resistant Staphylococcus aureus MTCC 96 after 24 hr incubation by tissue culture plate method; conditions: MTCC 96, 24 h
Staphylococcus aureus [5] = assay: Antimicrobial activity against Staphylococcus aureus infected in CD1 mouse assessed as animal protection at 5 mg/kg, iv treated 4 hrs after infection measured 24 hrs post infection; type: functional
How it was run: (§1)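 Female CD-1 mice (20–25 g, ten per group) were infected intraperitoneally with 3 × 10^7 cfu/mouse, slightly above LD100. Test compound was given iv at 5, 10 or 25 mg/kg at infection and 4 h post infection. Vancomycin at 5 mg/kg served as comparator. Survival was scored 24 h post infection.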

Staphylococcus aureus [6] = assay: Antimicrobial activity against Staphylococcus aureus infected in CD1 mouse assessed as animal protection at 10 mg/kg, iv treated 4 hrs after infection measured 24 hrs post infection; type: functional; how it was run: as §1
Danio rerio [7] = organism: Danio rerio; assay: Cardiotoxicity in zebra fish assessed as change in heart rate up to 30 uM; type: toxicity, organism-based; conditions: zebrafish, in vivo
How it was run: (§2)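 Zebrafish larvae at 3 dpf were dosed in 24-well plates, 5 embryos per well, in 0.1% DMSO vehicle at 1–30 µM for 4 h at 28 °C. Terfenadine 20 µM was the positive control. Atrial and ventricular beats were watched by light microscopy, timing 30 beats and averaging 5 embryos per well. Results are mean ± SEM, with significance versus control.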

Danio rerio [8] = organism: Danio rerio; assay: Cardiotoxicity in zebra fish assessed as AV ratio up to 30 uM; type: organism-based; conditions: zebrafish, in vivo; how it was run: as §2
Staphylococcus aureus [9] = assay: Antimicrobial activity against Staphylococcus aureus infected in CD1 mouse assessed as animal protection at 25 mg/kg, iv treated 4 hrs after infection measured 24 hrs post infection

Sequence of DNA gyrase subunit B (P0A0K8 whole entry): as the sequence (P0A0K8 whole entry) above

Structure (SMILES): O=C(O)CSCC(=O)Nc1ccc(-c2nc3cc([N+](=O)[O-])ccc3[nH]2)cc1
- IC50 (DNA gyrase subunit B): 3.13 µM
- IC50 (DNA gyrase): 2.1 µM
- MIC (Staphylococcus aureus [1]): 8.09 µM (≈ 3.12 µg/mL)
- MIC (Staphylococcus aureus [2]): 17 µM (≈ 6.56 µg/mL)
- cytotoxicity at 72 h, 100 µM [3]: 25.2%
- IC50 (Staphylococcus aureus [4]): 10.3 µM

Structure (SMILES): O=C(O)CCCC(=O)Nc1ccc(-c2nc3cc(F)ccc3[nH]2)cc1
- IC50 (DNA gyrase subunit B): 1.32 µM
- IC50 (DNA gyrase): 1.13 µM
- MIC (Staphylococcus aureus [1]): 4.57 µM (≈ 1.56 µg/mL)
- MIC (Staphylococcus aureus [2]): 9.15 µM (≈ 3.12 µg/mL)
- cytotoxicity at 72 h, 100 µM [3]: 7.59%
- Activity (Staphylococcus aureus [5]): 60%
- Activity (Staphylococcus aureus [6]): 80%
- Activity (Danio rerio [7]): Non-toxic
- Activity (Danio rerio [8]): Non-toxic
- IC50 (Staphylococcus aureus [4]): 9.63 µM
- Activity (Staphylococcus aureus [9]): 100%

Structure (SMILES): O=C(O)COCC(=O)Nc1ccc(-c2nc3cc(Cl)ccc3[nH]2)cc1
- IC50 (DNA gyrase subunit B): 15.3 µM
- IC50 (DNA gyrase): 12.5 µM
- MIC (Staphylococcus aureus [1]): 34.7 µM (≈ 12.5 µg/mL)
- MIC (Staphylococcus aureus [2]): 69.5 µM (≈ 25 µg/mL)
- cytotoxicity at 72 h, 100 µM [3]: 29.7%
- IC50 (Staphylococcus aureus [4]): 71.2 µM

Structure (SMILES): O=C(O)CSCC(=O)Nc1ccc(-c2nc3cc(Cl)ccc3[nH]2)cc1
- IC50 (DNA gyrase subunit B): 13.8 µM
- IC50 (DNA gyrase): 12.1 µM
- MIC (Staphylococcus aureus [1]): 4.15 µM (≈ 1.56 µg/mL)
- MIC (Staphylococcus aureus [2]): 4.15 µM (≈ 1.56 µg/mL)
- cytotoxicity at 72 h, 100 µM [3]: 23%
- IC50 (Staphylococcus aureus [4]): 9.72 µM

Structure (SMILES): O=C(O)COCC(=O)Nc1ccc(-c2nc3cc([N+](=O)[O-])ccc3[nH]2)cc1
- IC50 (DNA gyrase subunit B): 8.51 µM
- IC50 (DNA gyrase): 5.8 µM
- MIC (Staphylococcus aureus [1]): 33.8 µM (≈ 12.5 µg/mL)
- MIC (Staphylococcus aureus [2]): 47 µM (≈ 17.4 µg/mL)
- cytotoxicity at 72 h, 100 µM [3]: 31.3%
- IC50 (Staphylococcus aureus [4]): 83.2 µM

Structure (SMILES): COc1ccc2[nH]c(-c3ccc(NC(=O)COCC(=O)O)cc3)nc2c1
- IC50 (DNA gyrase subunit B): 4.34 µM
- IC50 (DNA gyrase): 3.06 µM
- MIC (Staphylococcus aureus [1]): 17.6 µM (≈ 6.25 µg/mL)
- MIC (Staphylococcus aureus [2]): 17.6 µM (≈ 6.25 µg/mL)
- cytotoxicity at 72 h, 100 µM [3]: 23.3%
- IC50 (Staphylococcus aureus [4]): 31.7 µM

Structure (SMILES): COc1ccc2[nH]c(-c3ccc(NC(=O)CSCC(=O)O)cc3)nc2c1
- IC50 (DNA gyrase subunit B): 9.31 µM
- IC50 (DNA gyrase): 16 µM
- MIC (Staphylococcus aureus [1]): 67.3 µM (≈ 25 µg/mL)
- MIC (Staphylococcus aureus [2]): 67.3 µM (≈ 25 µg/mL)
- cytotoxicity at 72 h, 100 µM [3]: 22.6%
- IC50 (Staphylococcus aureus [4]): > 100 µM

Structure (SMILES): O=C(O)COCC(=O)Nc1ccc(-c2nc3cccnc3[nH]2)cc1
- IC50 (DNA gyrase subunit B): 6.93 µM
- IC50 (DNA gyrase): 4.7 µM
- MIC (Staphylococcus aureus [1]): 19.1 µM (≈ 6.25 µg/mL)
- MIC (Staphylococcus aureus [2]): 38.3 µM (≈ 12.5 µg/mL)
- cytotoxicity at 72 h, 100 µM [3]: 38.7%
- IC50 (Staphylococcus aureus [4]): 82.5 µM

Structure (SMILES): O=C(O)CSCC(=O)Nc1ccc(-c2nc3cccnc3[nH]2)cc1
- IC50 (DNA gyrase subunit B): 2.31 µM
- IC50 (DNA gyrase): 1.7 µM
- MIC (Staphylococcus aureus [1]): 4.55 µM (≈ 1.56 µg/mL)
- MIC (Staphylococcus aureus [2]): 9.12 µM (≈ 3.12 µg/mL)
- cytotoxicity at 72 h, 100 µM [3]: 31.9%
- IC50 (Staphylococcus aureus [4]): 11.3 µM
